# LANA-nucl inh: inhibitors of KSHV LANA binding to nucleosomes; FITC-LANA1-23 / chicken nucleosome fluorescence polarization; active compounds read low; z-score (concentration not given with the values); 51,000 tested, 0.3% active;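 active means both repeat wells score below -2 in polarization z-score versus plate sample wells, excluding overly bright wells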
#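 Material: Purified chicken nucleosomes with FITC-labelled LANA N-terminal peptide (1-23) | Reagent: 50 nM FITC-LANA1-23 probe | Medium: TEN-BT buffer, pH 7.5 | Times: 10–45 min incubation at room temperature | Detection: Fluorescence polarization | Replication: Duplicates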
# BasE inh: inhibitors of Acinetobacter baumannii siderophore enzyme BasE | purified BasE, fluorescence polarization binding displacement | 84,000 tested, 0.1% active | inhibition, % (concentration not given with the values) | AID 485350; in the data active means inhibition above about 25%, passing the limit was not always enough
# Hits are given with their value; – = inactive; · = no result given; ! = repeats disagree. The full list was thinned out, with hits kept by preference.
SMILES,LANA-nucl inh,BasE inh
COc1cccc2c1C(=O)c1c(O)c3c(c(O)c1C2=O)C[C@@](O)(C(=O)CO)C[C@@H]3O[C@H]1C[C@H](N)[C@@H](O)[C@H](C)O1,–,·
Cc1ccc2c(c1)sc1nc(-c3ccccc3Cl)cn12,–,–
O=C(Nc1ccc(N2CCOCC2)cc1)Nc1ccc2nc(-c3ccco3)c(-c3ccco3)nc2c1,–,–
O=C1NC2=C(C(=O)OC2)C(c2ccc(O)cc2)N1 (stereo unspecified),·,–
O=C(OCCOc1cccc(Cl)c1)C1CCN(S(=O)(=O)c2cccs2)CC1,·,–
O=C(CCCC1CCCCC1)NCC1CCCO1 (stereo unspecified),–,–
CC(C)NS(=O)(=O)c1ccc(Br)c(C(=O)OCC(=O)Nc2nnc(-c3ccccc3)o2)c1,·,–
N#Cc1c(NCc2ccccc2)ncc2c1Nc1ccccc1C2,-3.3,–
COCCn1c(SCC(=O)NCc2ccc3c(c2)OCO3)nnc1-c1c[nH]c2ccccc12,-2.2,–
CC(C)c1nc(NCc2ccccc2)c(C#N)c2c1CCCC2,–,–
N#Cc1ccccc1Cn1cc(C=C2C(=O)NC(=O)NC2=O)c2ccccc21,-3.6,–
Cn1c(SCc2ccccc2Cl)nnc1-c1oc2nc(-c3ccccc3)cc(-c3ccco3)c2c1N,–,–
O=C(O)C1=C(Nc2ccccc2)OCC1=O,·,–
CCCCCCSc1s[nH]c(=O)c1C#N,–,85
O=C1CSc2sc(=S)sc2S1,·,28
COc1ccc(C2CC(=O)N3C(=C2C#N)SCC3(O)c2ccccc2)cc1 (stereo unspecified),–,–
O=C1c2c(O)ccc(O)c2C(=O)c2c(NCCNCCO)ccc(NCCNCCO)c21,-9.1,–
Cc1csc(C(C#N)C(=O)CSc2cc(C)c3ccccc3n2)n1 (stereo unspecified),·,–
COc1ccc(N2CCN(C(=O)c3ccc(-n4cnnc4)cc3Cl)CC2)cc1,-2,–
O=C(O)c1ccc(C2SCCCS2)cc1,·,–
Cc1occc1-c1nnc(SCC(=O)NCc2ccc3c(c2)OCO3)n1CC(C)C,–,–
O=C(CCc1nc2ccccc2c(=O)[nH]1)Nc1ccc2c(c1)CCC2,·,28
CC(=O)N(c1ccc(C)c(C)c1)c1nc(CSc2nnnn2C2CCCC2)cs1,·,–
Oc1ccc(/C=N/NC(=S)Nc2ccc(Cl)cc2Cl)c(O)c1O,·,34
Cc1csc(C(C#N)C(=O)CSc2nc3ccccc3n2-c2ccccc2)n1 (stereo unspecified),·,35
SMILES,LANA-nucl inh,BasE inh
COc1ccc(N2CCN(C(=O)c3ccccc3OC)CC2)cc1,–,–
Cc1ccnc(SCC(=O)c2cccs2)n1,·,61
COc1ccc(C(=O)c2ccccc2)c(O)c1,–,–
CCCCCCn1c(=O)[nH]c2nc3cc(N)c(C)cc3nc2c1=O,·,–
CCN1CC=C2C(C1)C(c1ccc(Cl)s1)C(C#N)=C(N)C2(C#N)C#N (stereo unspecified),-5.9,–
CCCN1CC=C2C(C1)C(c1ccc(C(=O)OC)cc1)C(C#N)=C(N)C2(C#N)C#N (stereo unspecified),–,–
CCn1c(=O)cc(OCC(=O)O)c2ccccc21,–,–
CCc1ccccc1NC(=O)CN(C)C(=O)Cn1nnc2ccccc2c1=O,·,–
CCN(CC)S(=O)(=O)c1ccc(S(=O)(=O)N2CCN(C)CC2)cc1,–,–
CC1(C)Cc2ccccc2-c2c1c(=O)n(Cc1ccccc1)c1n[nH]c(=S)n21,·,–
CC(=O)N1c2ccccc2C(=O)C1N(Cc1ccccc1)C(C)C (stereo unspecified),·,–
COc1ccccc1C1C=C(c2cccnc2)Nc2nc3ccccc3n21 (stereo unspecified),-4.8,–
COc1ccccc1NC(=S)N(Cc1ccccc1)Cc1ccc(C)o1,–,–
CCOc1cc(/C=C/c2ccccc2OC)cc(=O)c2c(C)oc(C)c12,·,–
O=C(c1ccc2c(c1)N(Cc1cccc(Cl)c1)C(=O)c1ccccc1S2=O)N1CCCCC1 (stereo unspecified),–,–
CC(=O)N/N=C/c1cc(C(C)C)cc(/C=N/NC(C)=O)c1O,-3.9,–
N#C/C(=C/c1ccc(O)c(O)c1)C(=O)OC/C=C/c1ccccc1,–,–
Cn1c(-c2oc3nc(-c4ccccc4)cc(-c4ccco4)c3c2N)n[nH]c1=S,-2.3,–
COc1ccc(S(=O)(=O)c2ccc(O)cc2)cc1,–,51
CCCCSC1=C(C#N)C(=O)NC(CO)S1 (stereo unspecified),–,–
COc1cccc2c1C(=O)c1c(O)c3c(c(O)c1C2=O)C[C@@](O)(C(C)=O)C[C@@H]3O[C@H]1C[C@H](N)[C@H](O)[C@H](C)O1,-8.3,·
COc1ccccc1C1C2=C(CC(C)(C)CC2=O)Nc2nc3ccccc3n21 (stereo unspecified),–,–
N#Cc1ccccc1NC(=O)CC1Nc2ccccc2NC1=O (stereo unspecified),–,–
Cc1[nH]nc(-c2ccc(S(=O)(=O)N(C)Cc3ccco3)s2)c1C,–,–
N#Cc1c(=O)n(O)c2ccccc2[n+]1[O-],-13,–
SMILES,LANA-nucl inh,BasE inh
O=C(Nc1cccnc1)/C(N=Nc1cccnc1)=C(\O)c1ccccc1,·,32
CCCCn1c(=O)[nH]c2nc3cc(N=Cc4c(O)n(C)c(=O)n(C)c4=O)ccc3nc2c1=O,–,–
CN(C)c1ccc(C2=CC=CC(=C3C=CC(=[N+](C)C)C=C3)O2)cc1,·,–
COc1cc(SC)ccc1C(=O)N1CCC(C(N)=O)CC1,–,–
C=CCNC(=O)c1ccc2c(c1)NC(=O)C(C)N2 (stereo unspecified),–,–
Cc1[nH][nH]c(=O)c1Sc1nc2ccccc2[nH]1,·,–
Cc1ccc(N2C(=O)NC(c3ccccc3)(C(F)(F)F)C2=O)nc1 (stereo unspecified),-2.3,–
O=C(c1cc(Nc2ccccc2)n[nH]1)N1CCCCC1,–,–
CSc1nc2nc3c(cn2n1)C(=O)CCC3,–,–
COc1cc(Cl)c(C)cc1NC(=O)Cn1c(=O)c2c(ncn2CC(C)C)n(CC(C)C)c1=O,·,–
Cc1ccc(C(=O)CSc2nc(C)cc(C)c2C#N)cc1,–,–
Cc1cc2nc3c(=O)n(C)c(=O)[nH]c3nc2cc1N=CN(C)C,-2.1,–
CN1c2ccccc2C(=O)/C(=N\Nc2ccccc2Cl)S1(=O)=O,-2.4,–
O=C(O)/C=C\C(=O)NCc1cccs1,–,–
CCn1c(=O)cc(OCC(=O)Nc2cccnc2)c2ccccc21,–,25
CC[C@@]1(O)C[C@H](O[C@H]2C[C@H](N(C)C)[C@H](O[C@H]3C[C@H](O)[C@H](O[C@H]4CCC(=O)[C@H](C)O4)[C@H](C)O3)[C@H](C)O2)c2c(cc3c(c2O)C(=O)c2c(O)cccc2C3=O)[C@H]1C(=O)OC,–,·
Cc1cc2c(c(=O)[nH]1)C(c1ccncc1)C(C#N)=C(N)O2 (stereo unspecified),–,–
COC(=O)c1sc2nc(-c3ccco3)cc(C(F)(F)F)c2c1N,–,–
COC(CN=Cc1c(O)[nH]c(=O)[nH]c1=O)OC,·,–
Cc1ccnc(SCC(=O)c2ccc(Br)cc2)n1,–,44
CN(C)c1ccc(C(=C2C=CC(=[N+](C)C)C=C2)c2ccc(N(C)C)cc2)cc1,-4.1!,–
Cc1cn2c(CO)c(C)nc2s1,·,–
O=C(c1cncc(Br)c1)N1CC=C(c2ccccc2)CC1,·,–
O=C1NC(=O)/C(=C\c2cn(Cc3ccccc3F)c3ccccc23)N1,·,–

# Source: PubChem
